From PubChem
Rows were chosen to be rich in hits. Some 2.7% of all compounds tested hit in one or more screens of this group.
Rev-erbA mod = modulators of Rev-erb alpha DNA binding, primary screen, biochemical, FITC-DNA, fluorescence polarization, uHTS; actives 0.79% (n = 370,000); Nuclear receptor subfamily 1 group D member 1 (Homo sapiens), P20393; AID 1259318, 2017; activity, % at 10 µM; Rev-erbα–FITC-DNA binding, 90 min;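 active means activity above about 14%, limit read from the data; passing the limit was not always enough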;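 further: 0% = DMSO wells with 35 nM protein and 100% = DMSO wells with 750 nM protein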
PG9 Ab binder = binders of HIV-1 gp120 antibody PG9, primary screen, biochemical, TR-FRET; actives 0.43% (n = 360,000); HIV-1 gp120 / PG9 antibody interaction; inhibition, % at 6.7 µM; TR-FRET gp120-PG9 antibody binding; in the data active means inhibition above about 8.5%
MC4R antagonist = MC4R antagonists of cAMP signaling, primary screen, cell-based, TR-FRET, antagonist arm of biased-ligand search. Melanocortin receptor 4 (Homo sapiens), P32245. MC4R-expressing cells, MTII-stimulated cAMP, LANCE TR-FRET. inhibition, % at 6.5 µM. actives 0.48% (n = 360,000). AID 540295, 2011;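 active means inhibition above its plate's cutoff, the mean of tested wells on that plate plus 3 SD, cut at about 29% in these data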;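 further: 0% = Melanotan II alone and 100% = Melanotan II plus saturating MCL0020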
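Material: U2OS-MC4R stable cell line | Reagent: Melanotan II challenge after compound preincubation | Doses: One concentration, 6.5 µM nominal | Incubation: 30-min compound preincubation, 1-h Melanotan II challenge, 1-h detection, room temperature | Signal: TR-FRET cAMP assay | Replicates: One well per compound, no replicates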
NR2E3 ag-1 = NR2E3 agonists in two-hybrid cells, primary screen, cell-based, luminescence, CHO-S, Gal4-NCOR/VP16-NR2E3 | Photoreceptor-specific nuclear receptor (Homo sapiens), Q9Y5X4 | luciferase | inhibition of corepressor binding, % at 3.98 µM | actives 0.35% (n = 360,000) | AID 602229, 2012;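 active means inhibition above the mean of all tested compounds plus 3 SD, cut at about 70% in these data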;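 further: 0% = DMSO with NR2E3 transfected cells and 100% = cells lacking NR2E3 construct; higher means lower luciferase signal from less NR2E3 corepressor binding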
Target sequence (Q9Y5X4 whole entry, looked up, the tested form may be a part): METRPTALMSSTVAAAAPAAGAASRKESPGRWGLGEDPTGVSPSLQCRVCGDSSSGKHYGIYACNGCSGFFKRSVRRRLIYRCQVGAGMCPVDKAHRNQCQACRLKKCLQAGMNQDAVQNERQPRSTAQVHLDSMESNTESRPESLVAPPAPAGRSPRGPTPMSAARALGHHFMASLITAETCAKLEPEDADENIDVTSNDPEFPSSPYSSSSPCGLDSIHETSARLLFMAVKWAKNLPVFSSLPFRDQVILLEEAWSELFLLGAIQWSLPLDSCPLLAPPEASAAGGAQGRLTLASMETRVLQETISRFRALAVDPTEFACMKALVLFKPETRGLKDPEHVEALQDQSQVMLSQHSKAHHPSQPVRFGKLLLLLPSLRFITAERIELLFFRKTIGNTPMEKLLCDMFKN
MC4R ag barr = MC4R agonists recruiting beta-arrestin, primary screen, cell-based, luminescence, agonist arm of biased-ligand search. Melanocortin receptor 4 (Homo sapiens), P32245. U2OS MC4R beta-arrestin complementation; percent of melanotan II response, DMSO zero. activation, % at 8.9 µM. actives 0.98% (n = 360,000). AID 540308, 2011;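 active means activation above a per-plate cutoff, the mean activation of sample wells on that plate plus 3 SD, cut at about 8% in these data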
NR2E3 ag-2 = inhibitors of NR2E3-RetCOR corepressor binding, primary screen, NR2E3 agonist project, biochemical, TR-FRET, GST-NR2E3, biotin-RetCOR | Photoreceptor-specific nuclear receptor (Homo sapiens), Q9Y5X4 | 1536-well | inhibition of corepressor binding, % at 4.78 µM | actives 0.12% (n = 320,000) | AID 2300, 2010;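 active means percent inhibition above the cutoff of mean plus 3 SD of all tested compounds, set per screening campaign, cut at about 20% in these data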;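 further: 0% = DMSO wells and 100% = biotin wells as full block of FRET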
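Material: NR2E3–RetCOR corepressor complex / Amount: 1.35 nM GST-NR2E3 / Medium: Tris pH 7.5 / Compound: single nominal compound dose of 4.8 µM / Incubation: 5 h at 4 °C / Technique: TR-FRET, Eu(K)-anti-GST donor, streptavidin-D2 acceptor, ex 340, em 617/671 nm / Read-out basis: percent loss of FRET ratio relative to control wells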
* = called active by the depositor.

For CC(C)CNC(=O)COC(=O)c1c2c(nc3ccccc13)/C(=C/c1cccs1)CC2 the results were Rev-erbA mod 6, PG9 Ab binder 5, MC4R antagonist 17, NR2E3 ag-1 -26, MC4R ag barr 9.5* and NR2E3 ag-2 1.
For COC(=O)CN1CCN(C(=O)c2csc(-c3ccccc3)n2)CC1 the results were Rev-erbA mod -1.
Screening CC1CCC(C(C)C)C(OCC(O)CNC(C)c2ccccc2)C1 (centres undefined) returned Rev-erbA mod 0, PG9 Ab binder 0, MC4R antagonist 9, NR2E3 ag-1 -5, MC4R ag barr 8.3* and NR2E3 ag-2 -3.
CS(=O)(=O)c1ccc2nc(NC(=O)c3ccccc3Cl)sc2c1 was read as Rev-erbA mod 2, PG9 Ab binder 0, MC4R antagonist 9, NR2E3 ag-1 -55 and MC4R ag barr 0.
`CN(C)CCCN(C(=O)CCc1ccccc1)c1nc2ccc(Br)cc2s1` gave Rev-erbA mod -2, PG9 Ab binder 0, MC4R antagonist 1, NR2E3 ag-1 -16, MC4R ag barr 9.5* and NR2E3 ag-2 -3.
For Cc1ccc(NC(=O)c2ccc(Cl)c(N3C(=O)C=CC3=O)c2)cc1 the results were Rev-erbA mod 4, PG9 Ab binder 0, MC4R antagonist 55*, NR2E3 ag-1 -37, MC4R ag barr -1 and NR2E3 ag-2 0.
For COC(=O)c1sc(NC(=O)COc2cccc3ccccc23)nc1C the results were Rev-erbA mod 9, PG9 Ab binder 6, MC4R antagonist -3, NR2E3 ag-1 -24, MC4R ag barr 8.4* and NR2E3 ag-2 1.
`CC1CCN(c2nc(N3CCCCC3)nc(N3CCCCC3)n2)CC1` gave Rev-erbA mod 5, PG9 Ab binder -1, MC4R antagonist 2, NR2E3 ag-1 -8, MC4R ag barr 0 and NR2E3 ag-2 4.
For Cc1ccc(CNCc2cc3c(C(C)(C)C)nn(-c4ccccc4)c3[nH]c2=O)cc1 the results were Rev-erbA mod 1, PG9 Ab binder -3, MC4R antagonist 13, NR2E3 ag-1 -7, MC4R ag barr 8.9* and NR2E3 ag-2 2.
`CC1COc2ccccc2N1C(=O)c1ccccc1Cl` (centres undefined) gave Rev-erbA mod 4, PG9 Ab binder 1, MC4R antagonist 6, NR2E3 ag-1 6, MC4R ag barr 0 and NR2E3 ag-2 1.
COc1cccc(OCCn2c(C)c(/C=N/n3cnnc3)c3ccccc32)c1 was read as Rev-erbA mod -1, PG9 Ab binder 0, MC4R antagonist -3, NR2E3 ag-1 17, MC4R ag barr 9.7* and NR2E3 ag-2 -3.
For CC1=C(C#N)C(=O)N(C2CCS(=O)(=O)C2)C(=O)/C1=C\c1ccco1 (centres undefined) the results were NR2E3 ag-2 27*.
Screening COc1ccc(N(C(=O)CCl)C(C(=O)NC2CCCCC2)c2cccnc2)cc1 (centres undefined) returned Rev-erbA mod 3, PG9 Ab binder 0, MC4R antagonist -4, NR2E3 ag-1 -12, MC4R ag barr 8.7* and NR2E3 ag-2 -4.
C=CCNC(=O)COC(=O)c1nc2nccc(C)n2n1 was read as Rev-erbA mod 3, PG9 Ab binder -2, MC4R antagonist 1, NR2E3 ag-1 -46, MC4R ag barr -1 and NR2E3 ag-2 -3.
Oc1c(CN2CCN(c3ccccn3)CC2)cc(Cl)c2cccnc12 was read as MC4R antagonist -3, NR2E3 ag-1 79*, MC4R ag barr -5 and NR2E3 ag-2 0.
`CC1CCN(C(=O)CSc2nncn2-c2ccccn2)CC1` gave Rev-erbA mod 1, PG9 Ab binder 0, MC4R antagonist 15, NR2E3 ag-1 10, MC4R ag barr 3 and NR2E3 ag-2 -1.
Screening COc1cc(CNS(=O)(=O)c2ccc3c(c2)CC(C)N3C(=O)C2CCC2)cc(OC)c1OC (centres undefined) returned Rev-erbA mod -9, PG9 Ab binder -2, MC4R antagonist 10, NR2E3 ag-1 43, MC4R ag barr -4 and NR2E3 ag-2 -2.
Screening CN1CCN(CCCNC(=O)c2ccc(/C=C3\Sc4ccccc4N(Cc4ccccc4F)C3=O)cc2)CC1 returned Rev-erbA mod 4, PG9 Ab binder 0, MC4R antagonist 9, NR2E3 ag-1 41 and MC4R ag barr 8.9*.
Screening Cc1nc2c(cc1C(=O)N/N=C/c1ccc([N+](=O)[O-])cc1)c(=O)n(C)c(=O)n2C returned Rev-erbA mod -7, PG9 Ab binder 0, MC4R antagonist 6, NR2E3 ag-1 -22, MC4R ag barr 0 and NR2E3 ag-2 2.
COc1ccc(NC(=O)c2ccc(-c3ccc(OC)cc3)s2)cc1 was read as Rev-erbA mod 4, PG9 Ab binder 2, MC4R antagonist -8, NR2E3 ag-1 -96, MC4R ag barr 8.5* and NR2E3 ag-2 -7.
For CC(C)Oc1ccc2c(c1)OC(c1ccccc1)(C(F)(F)F)NC2=O (centres undefined) the results were Rev-erbA mod -3, PG9 Ab binder 1, MC4R antagonist 3, NR2E3 ag-1 -13, MC4R ag barr 8.5* and NR2E3 ag-2 -1.
Screening CCOC(=O)c1ccc(N2C(=O)CC(N3CCCC(C)C3)C2=O)cc1 (centres undefined) returned Rev-erbA mod -1, PG9 Ab binder 0, MC4R antagonist 29*, NR2E3 ag-1 -3, MC4R ag barr 2 and NR2E3 ag-2 2.
For COCCn1c(SCC(=O)c2c[nH]c3ccccc23)nnc1-c1ccncc1 the results were MC4R antagonist 7, NR2E3 ag-1 4, MC4R ag barr 1 and NR2E3 ag-2 -1.
Screening C/C(=N\Nc1nc(-c2ccccn2)nc2ccccc12)c1ccc(F)cc1 returned MC4R antagonist 0, NR2E3 ag-1 -3, MC4R ag barr 0 and NR2E3 ag-2 2.
